Common to all, as to type: functional, cell-based
In experiment [1] the target is T1, Peroxisome proliferator-activated receptor alpha (Homo sapiens) (UniProt Q07869).
T1 sequence (whole entry): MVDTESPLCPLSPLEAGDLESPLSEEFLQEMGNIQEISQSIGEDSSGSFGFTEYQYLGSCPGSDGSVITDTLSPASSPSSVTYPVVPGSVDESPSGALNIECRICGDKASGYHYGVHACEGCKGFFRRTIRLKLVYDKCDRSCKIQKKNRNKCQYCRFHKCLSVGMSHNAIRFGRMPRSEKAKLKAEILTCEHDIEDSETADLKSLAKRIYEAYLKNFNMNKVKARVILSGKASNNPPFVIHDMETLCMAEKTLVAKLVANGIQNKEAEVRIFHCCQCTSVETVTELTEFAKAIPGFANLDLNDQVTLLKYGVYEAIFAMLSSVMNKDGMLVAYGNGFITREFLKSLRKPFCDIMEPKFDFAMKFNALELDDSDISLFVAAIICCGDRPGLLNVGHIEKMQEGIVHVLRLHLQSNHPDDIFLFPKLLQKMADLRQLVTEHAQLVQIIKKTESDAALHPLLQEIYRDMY
The experiment in a line: Agonist activity at human PPARalpha expressed in HEK293 cells assessed as receptor transactivation at 150 uM by luciferase reporter gene assay relative to control. In short, it runs like this:
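Cells co-transfected by calcium phosphate with human PPARα expression plasmid, luciferase reporter and renilla in serum-free medium. Ligand in DMSO (≤0.1% v/v final) added 6 h post-transfection at 150 μM. Luciferase normalized to renilla, expressed as fold activation over untreated cells; at least three separate experiments, mean ± SEM.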

For experiment [2], the target named is T2, Peroxisome proliferator-activated receptor alpha (Homo sapiens, UniProt Q07869).
T2 sequence (Q07869 whole entry): T1 sequence (whole entry)
The experiment in a line: Agonist activity at human PPARalpha expressed in HEK293 cells assessed as receptor transactivation at by luciferase reporter gene assay. In short, it runs like this:
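Human PPARα reporter-gene transactivation: calcium phosphate co-transfection of receptor plasmid, luciferase reporter and renilla. Ligand in DMSO (≤0.1% v/v final) added 6 h after transfection at five concentrations, 1 to 150 μM. At least three separate experiments, ± SEM.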
In general terms: In a reporter assay the amount or activity of a reporter protein is the signal.

The target in experiment [3] is T1, Peroxisome proliferator-activated receptor alpha (Homo sapiens). The experiment in a line: Agonist activity at PPARalpha in human HepG2 cells assessed as increase in CPT1A mRNA expression at 150 uM after 48 hrs by RTqPCR relative to untreated control. In short, it runs like this:
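HepG2 grown in DMEM + 10% FBS, 37 °C, 5% CO2; 1×10^6 cells seeded in six-well dishes, grown 24 h, then given ligand at 150 μM or DMSO vehicle for 48 h. Total RNA by TRIzol; SYBR Green RTqPCR, primers 150 nM final, 60 ng cDNA, 40 cycles. CPT1A normalized to cyclophilin and to vehicle-treated cells; mean ± SEM of four determinations in duplicate.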
(In qPCR the cycle at which signal appears reflects the starting amount.)

Active and inactive are the calls of the source. The rule behind the calls is not given here.

On to `CC(Sc1nc2cc(C#N)ccc2s1)C(=O)O` (racemic), for which the outcome in experiment [1] was inactive.

In general, EC50 refers to the concentration giving half of the maximal effect. In the case of `CCCC(Sc1nc2cc(Cl)ccc2s1)C(=O)O` (racemic), in experiment [2], the EC50 came out at 9.3 µM. Besides, the fold change (FC) in experiment [1] turned out to be 2.7.

As for `CC(C)(Sc1nc2cc(C(F)(F)F)ccc2s1)C(=O)O`, in experiment [1], the result was inactive.

For `CC(Sc1nc2cc(Br)ccc2s1)C(=O)O` (racemic), the EC50 in experiment [2] came to 9.3 µM. Besides, the fold change (FC) in experiment [1] worked out at 3.2.

Turning to `CC(C)(Sc1nc2cc(C#N)ccc2s1)C(=O)O`, the EC50 in experiment [2] worked out at 46.3 µM. Moreover, the fold change (FC) in experiment [1] was 1.9.

Consider `C[C@H](Sc1nc2cc(Cl)ccc2s1)C(=O)O`, for which the EC50 in experiment [2] was 55.9 µM. In addition, the fold change (FC) in experiment [1] amounted to 2.6.

As for `CCOc1ccc2nc(SC(C)C(=O)O)sc2c1` (racemic), the EC50 in experiment [2] was 9.8 µM. The fold change (FC) in experiment [1] stood at 2.6.

Turning to `CCOc1ccc2nc(SC(C)(C)C(=O)O)sc2c1`, the EC50 in experiment [2] worked out at 69.3 µM. Besides, the fold change (FC) in experiment [1] came out at 3.3.

With `COc1ccc2sc(S[C@H](C)C(=O)O)nc2c1`, the EC50 in experiment [2] worked out at 57.3 µM. The fold change (FC) in experiment [1] was found to be 2.3.

Regarding `CC(C)(Sc1nc2cc(Br)ccc2s1)C(=O)O`, the outcome in experiment [3] was Active. For the same compound, the EC50 in experiment [2] is 2.5 µM. Also, the fold change (FC) in experiment [1] stood at 4.5.

As to `CC(C)(Sc1cccs1)C(=O)O`, the outcome in experiment [1] was inactive.

Consider `O=C(O)C(Sc1nc2cc(Cl)ccc2s1)c1ccccc1` (racemic), for which the EC50 in experiment [2] was 14.3 µM. Further, in experiment [1], the fold change (FC) was 1.6.

For the compound `CC(C)(Oc1ccc(Cl)cc1)C(=O)O`, the fold change (FC) was 2 in experiment [3] and 1.6 in experiment [1].

For the compound `CC(C)(Sc1nc2ccc(C(F)(F)F)cc2s1)C(=O)O`, in experiment [2], the EC50 amounted to 36.1 µM. Further, in experiment [1], the fold change (FC) came out at 1.7.

On to `CC(C)(Sc1nc2cc(Cl)ccc2s1)C(=O)O`, for which, in experiment [2], the EC50 came to 35.9 µM. Moreover, the fold change (FC) in experiment [1] turned out to be 1.6.

Regarding `CC(C)(Sc1nc2ccccc2s1)C(=O)O`, the result in experiment [1] was inactive.

For the compound `COc1ccc2sc(SC(C)C(=O)O)nc2c1` (racemic), the EC50 in experiment [2] stood at 33.3 µM. Also, the fold change (FC) in experiment [1] turned out to be 2.9.

`CC(C)(Sc1ccccn1)C(=O)O`: the result in experiment [1] was inactive.

For the compound `CCCCCCC(Sc1nc2cc(Cl)ccc2s1)C(=O)O` (racemic), the outcome in experiment [1] was inactive.

As for `COc1ccc2sc(SC(C)(C)C(=O)O)nc2c1`, in experiment [2], the EC50 is 45.8 µM. Also, the fold change (FC) in experiment [1] came out at 2.

Take `CC(C)(Sc1nc2ccc(C#N)cc2s1)C(=O)O`: the result in experiment [1] was inactive.

On to `CC(C)(Sc1nc2ccc(Br)cc2s1)C(=O)O`, for which the EC50 in experiment [2] came to 45.8 µM. Also, in experiment [1], the fold change (FC) was determined as 2.6.

On to `CC(C)(Sc1nc2ccc(Cl)cc2s1)C(=O)O`, for which the EC50 in experiment [2] worked out at 38.9 µM. The fold change (FC) in experiment [1] is 1.7.

On to `CC(Sc1nc2ccc(Br)cc2s1)C(=O)O` (racemic), for which, in experiment [2], the EC50 was found to be 84.3 µM. Besides, in experiment [1], the fold change (FC) stood at 1.9.

With `CC(Sc1nc2cc(Cl)ccc2s1)C(=O)O` (racemic), the EC50 in experiment [2] came to 62.5 µM. Also, the fold change (FC) in experiment [1] is 3.4.

Consider `COc1ccc2sc(S[C@@H](C)C(=O)O)nc2c1`, for which the outcome in experiment [3] was Active. Further, the EC50 in experiment [2] was found to be 1.9 µM. Also, in experiment [1], the fold change (FC) is 2.9.

For `CC(C)(Sc1ccc(Cl)s1)C(=O)O`, the fold change (FC) in experiment [3] is 2; in experiment [1], 2.8. Further, the EC50 in experiment [2] was found to be 1.8 µM.

For `C[C@@H](Sc1nc2cc(Cl)ccc2s1)C(=O)O`, the 50% effective concentration (EC50) in experiment [2] worked out at 73.5 µM. The fold change (FC) in experiment [1] was 4.5.

Take `CCCC(Sc1nc2ccc(OCC)cc2s1)C(=O)O` (racemic): in experiment [2], the EC50 is 14.8 µM. The fold change (FC) in experiment [1] was 4.7.

The values are drawn from ChEMBL document CHEMBL1154187, “Synthesis and biological evaluation of 2-heteroarylthioalkanoic acid analogues of clofibric acid as peroxisome proliferator-activated receptor alpha agonists” (J Med Chem, 2009).
